Compounds with a hit are over-represented: about 2% of the library has one in this group of screens.
zfTRPN1 agonist – zebrafish TRPN1 channel agonists, primary screen, cell-based, HEK293, calcium fluorescence; transient receptor potential cation channel N1 (TRPN1/NompC), Danio rerio; HEK293 zebrafish TRPN1-YFP, Fluo-8 calcium fluorescence; 100% = response to 87 µM carbachol; activation, % at 3 µM; 220,000 compounds, 0.18% hits; AID 1424, 2008;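 active = activation above its plate's cutoff, the mean activation of test wells on that plate plus 3 SD, cut at about 19% in these data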
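Material – zebrafish TRPN1-YFP in HEK293 cells · Doses – 3 µM single point · Schedule – dye 1 h 37 °C plus 30 min RT · Signal – Fluo-8 calcium fluorescence, excitation 470-495 nm, emission 515-575 nm · Read-out – % activation versus carbachol response · Control set – carbachol high, DMSO low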
CRFBP-R2 block – antagonists of CRF-BP/CRF-R2 complex, primary screen, cell-based, HEK293, calcium dye fluorescence, uHTS. CRF-induced calcium fluorescence. inhibition, % at 11.8 µM. 350,000 compounds, 0.59% hits;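 active = inhibition of the ligand-induced calcium signal above about 50% at the single tested concentration, limit read from the data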
CRFBP-R2 agonist – agonists of CRF-BP/CRF-R2 complex, primary screen, cell-based, HEK293, calcium dye fluorescence, uHTS; activation, % at 13.2 µM; 350,000 compounds, 0.46% hits; AID 588473, 2011; calcium dye fluorescence (FLIPR); percent of saturating CRF peptide response; CRF-binding protein / CRF receptor 2 complex (human);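 active = activation of at least 50%, plus an integration ratio under a set limit after plate pattern correction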
GPR7 antagonist – GPR7 receptor antagonists, primary screen, cell-based, fluorescence, single concentration; Neuropeptides B/W receptor type 1 (Homo sapiens), P48145; 290,000 compounds, 1.1% hits; GPR7-expressing cells, fluorescence antagonist assay; inhibition, % at 4.4 µM; AID 1861, 2009; in the data active = inhibition above about 16%, passing the limit was not always enough;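 also: cells stimulated with the agonist NPW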
Target sequence (P48145 whole entry, looked up): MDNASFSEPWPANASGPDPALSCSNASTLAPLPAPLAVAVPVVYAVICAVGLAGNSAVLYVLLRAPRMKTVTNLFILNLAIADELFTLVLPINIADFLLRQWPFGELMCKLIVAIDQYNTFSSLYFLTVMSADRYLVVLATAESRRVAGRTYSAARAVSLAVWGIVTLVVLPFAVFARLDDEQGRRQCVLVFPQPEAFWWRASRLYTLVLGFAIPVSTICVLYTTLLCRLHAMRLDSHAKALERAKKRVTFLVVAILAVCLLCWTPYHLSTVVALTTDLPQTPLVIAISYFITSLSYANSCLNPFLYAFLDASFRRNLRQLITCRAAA
TRPML3 ag – human TRPML3 channel agonists, primary screen, cell-based, HEK293 TRPML3-YFP, Fluo-8 calcium fluorescence, 3 µM | 100% = the carbachol control signal | activation, % at 3 µM | AID 1448, 2008 | Mucolipin-3 (Homo sapiens), Q8TDD5 | 220,000 compounds, 0.29% hits;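 active = activation above its plate's cutoff, the mean activation of the plate's test wells plus 3 SD, cut at about 12% in these data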
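Test system: TRPML3-YFP stable HEK293 cells. Doses: single point at 3 µM. Incubation: dye loading 1 h 37 °C then 30 min ambient, 125 s read. Signal: Fluo-8 calcium dye fluorescence, ex 470-495, em 515-575 nm. Measure: percent activation from peak-to-basal fluorescence ratio, scaled between DMSO and carbachol.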
TRPN1 ag 2 – zebrafish TRPN1 channel agonists, counter-screen for TRPML3 agonist project, cell-based, HEK293 TRPN1-YFP, Fluo-8 calcium; Fluo-8 calcium fluorescence; scaled: carbachol wells 100%, DMSO wells 0%; shares compounds with TRPML3 ag; 310 compounds, 10% hits; activation, % at 3 µM;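 active = mean activation over replicates above a set limit taken from the earlier TRPN1 channel primary screen, cut at about 19% in these data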
TRPML3 confirm – human TRPML3 channel agonists, confirmation, cell-based, HEK293 TRPML3-YFP, Fluo-8 calcium, triplicate | shares compounds with TRPML3 ag | Fluo-8 calcium fluorescence; 100% set by carbachol, 0% by DMSO | activation, % at 3 µM | 310 compounds, 80% hits | AID 1526, 2009;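 active = activation above a set limit derived from the earlier primary screen, cut at about 12% in these data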
Large screens that a line does not name were inactive (follow-up assays come after a bar, where shown).

CC(C)c1ccc(NC2CCCN(C(=O)c3ccc(N4CCOCC4)cc3)C2)cc1 (configuration not stated)	none (no result: zfTRPN1 agonist, TRPML3 ag)
CC(=O)Nc1ccc(S(=O)(=O)N2CCC(NC(=O)C(Cc3cccc(F)c3)NC(C)=O)CC2)cc1 (configuration not stated)	none (no result: zfTRPN1 agonist, TRPML3 ag)
CC1CCCC(C)N1C(=C(Cl)Cl)C(=C1SCCS1)[N+](=O)[O-] (configuration not stated)	TRPML3 ag 13.7 | TRPN1 ag 2 inactive | TRPML3 confirm 55.1
CCCOc1cc(N(CC)CC)ccc1/C=C(/C#N)c1nc2ccc(C)cc2[nH]1	CRFBP-R2 agonist 107, TRPML3 ag 13 | TRPN1 ag 2 24 | TRPML3 confirm 13
COc1ccc(-c2ccc3c(N)c(C(=O)c4ccc(OC)c(OC)c4)sc3n2)cc1	none
CC1(C)C2CCC1(CS(=O)(=O)Nc1ccc(S(=O)(=O)NC3CCCCC3)cc1)C(=O)C2 (configuration not stated)	none
CCN(CC)C(=O)[C@H]1C[C@H](CC(=O)NCCC2=CCCCC2)C(=O)N2CCc3c([nH]c4ccc(Cl)cc34)[C@]12C	none (no result: zfTRPN1 agonist, GPR7 antagonist, TRPML3 ag)
CCCC1(C(=O)OC)NC(c2ccc(OC)cc2OC)C2C(=O)N(c3cccc(C(C)=O)c3)C(=O)C21 (configuration not stated)	none (no result: zfTRPN1 agonist, TRPML3 ag)
Cc1cc(NC(=O)COC(=O)C(Cc2ccccc2)NC(=O)c2ccco2)no1 (configuration not stated)	CRFBP-R2 agonist 153, TRPML3 ag 18 | TRPN1 ag 2 22 | TRPML3 confirm 24
COc1cc(OC)cc(C(=O)NC2CC3CCC(C2)N3C)c1 (configuration not stated)	none (no result: zfTRPN1 agonist, GPR7 antagonist, TRPML3 ag)
O=C(CN1CCN(S(=O)(=O)c2ccc(F)cc2)CC1)Nc1ccc(Cl)c(C(F)(F)F)c1	TRPML3 ag 15.1 | TRPN1 ag 2 inactive | TRPML3 confirm 42.7
CCN(C1CCCCC1)S(=O)(=O)c1cc(C)ccc1OC	TRPML3 ag 22 | TRPN1 ag 2 inactive | TRPML3 confirm 35
COc1cc(C(=O)NNC(=S)NC(=O)c2ccc(Cl)cc2)cc(OC)c1OC	TRPML3 ag 12.7 | TRPN1 ag 2 44.2 | TRPML3 confirm 36.0
COc1cccc(COC(=O)C2CC(=O)N(Cc3ccc(C)cc3)C2)c1OC (configuration not stated)	none (no result: zfTRPN1 agonist, GPR7 antagonist, TRPML3 ag)
C=CCOc1ccc2c(c1)c(S(=O)(=O)c1ccc(C)cc1)cn2COC	TRPML3 ag 127 | TRPN1 ag 2 inactive | TRPML3 confirm 139
Cc1ccc([C@@H]2C[C@H]3[C@@H](CN2S(=O)(=O)c2ccc(Cl)cc2)C(=O)C[C@@H](c2ccc(Cl)cc2)N3S(=O)(=O)c2ccccc2C)cc1	none (no result: zfTRPN1 agonist, GPR7 antagonist, TRPML3 ag)
CCOc1ccc(C(=O)NCC(=O)N2CCCC2)cc1	none (no result: zfTRPN1 agonist, TRPML3 ag)
O=C1C2C3C=CC(C3)C2C(=O)N1c1ccc(N2CCN(c3ccccn3)CC2)c([N+](=O)[O-])c1 (configuration not stated)	TRPML3 ag 16 | TRPN1 ag 2 inactive | TRPML3 confirm 21
O=C(OCc1ccc([N+](=O)[O-])cc1Cl)c1cnccn1	none (no result: zfTRPN1 agonist, TRPML3 ag)
CC1(C)CC(=O)C(C=Nc2ccc(O)c(N=CC3=C(O)CC(C)(C)CC3=O)c2)=C(O)C1	none
Cc1ccc(S(=O)(=O)Nc2ccccc2-c2ccccc2)cc1	TRPML3 ag 91 | TRPN1 ag 2 inactive | TRPML3 confirm 97
[O-][N+](=Cc1ccccc1)CC1(O)CCCCC1	none (no result: zfTRPN1 agonist, GPR7 antagonist, TRPML3 ag)
COc1cccc(CNC(=O)c2cc3c(C)nc4ccccc4c3o2)c1	none
CC(Sc1nnc(Cc2cccs2)n1C1CC1)C(=O)NC1CCS(=O)(=O)C1 (configuration not stated)	CRFBP-R2 block 63 (no result: zfTRPN1 agonist, GPR7 antagonist, TRPML3 ag)
CCOC(=O)C1CN(C(=O)OCC)CC1=NNC(N)=O (configuration not stated)	none (no result: zfTRPN1 agonist, GPR7 antagonist, TRPML3 ag)
O=C(Nc1ccncc1)Nc1ccc(F)c(Cl)c1	TRPML3 ag 12.0 | TRPN1 ag 2 inactive | TRPML3 confirm inactive
COc1ccc(/C=N\NC(=S)SCN2C(=O)C3CCC(C)(C2=O)C3(C)C)cc1 (configuration not stated)	TRPML3 ag 38.5 | TRPN1 ag 2 inactive | TRPML3 confirm inactive
CCOc1ccc(C2/C(=C(\O)c3ccc4c(c3)OCCO4)C(=O)C(=O)N2CCCN2CCOCC2)cc1OC (configuration not stated)	none (no result: zfTRPN1 agonist, TRPML3 ag)
CCC1CCCCN1S(=O)(=O)c1ccccc1[N+](=O)[O-] (configuration not stated)	TRPML3 ag 21.6 | TRPN1 ag 2 inactive | TRPML3 confirm 21.9
COc1ccc(N(C)S(=O)(=O)c2ccc(C)cc2)c([N+](=O)[O-])c1	TRPML3 ag 35.5 | TRPN1 ag 2 inactive | TRPML3 confirm 42.0
Cc1ccccc1N1CCN(S(=O)(=O)c2ccccc2)CC1	TRPML3 ag 64.5 | TRPN1 ag 2 inactive | TRPML3 confirm 35.9
Cc1cc(C(C)c2ccccc2)c(O)c(CN2CCOCC2)c1C (configuration not stated)	TRPML3 ag 16 | TRPN1 ag 2 inactive | TRPML3 confirm 33
Cc1ccc(N2CCN(S(=O)(=O)N3CCCCC3)CC2)c(C)c1	TRPML3 ag 37.3 | TRPN1 ag 2 inactive | TRPML3 confirm 131.6
CCOC(=O)N1CCC(N2C(=O)c3ccccc3C2Nc2ccc(S(=O)(=O)N3CCCCC3)cc2)CC1 (configuration not stated)	TRPML3 ag 15 (no result: CRFBP-R2 block, CRFBP-R2 agonist) | TRPN1 ag 2 inactive | TRPML3 confirm inactive
CCOC(=O)C(C)(C)N(Cc1cccc(C)c1)S(=O)(=O)c1cccc([N+](=O)[O-])c1	TRPML3 ag 12 | TRPN1 ag 2 inactive | TRPML3 confirm 36
CCCN1CCC(=O)N(CCO)CC1	none (no result: zfTRPN1 agonist, TRPML3 ag)
CCC1(c2ccccc2)NC(=O)N(CC(=O)N2CCc3ccccc32)C1=O (configuration not stated)	none (no result: zfTRPN1 agonist, GPR7 antagonist, TRPML3 ag)
O=S(=O)(N1CCCCC1)N1CCN(c2cc(Cl)ccc2Cl)CC1	TRPML3 ag 18.6 | TRPN1 ag 2 inactive | TRPML3 confirm 96.3
C=CCN1C=CC(=C/C=C(/C#N)C(=O)OCC)C=C1	CRFBP-R2 agonist 70.7, TRPML3 ag 11.8 | TRPN1 ag 2 inactive | TRPML3 confirm 14.4
Cc1cc(C)n(-c2nc(C)nc(NCc3ccccc3)n2)n1	TRPML3 ag 24.6 | TRPN1 ag 2 inactive | TRPML3 confirm 23.0
CC(=O)c1ccc(S(=O)(=O)N(CC(=O)NC2CC2)Cc2ccc(F)cc2)cc1	none (no result: zfTRPN1 agonist, GPR7 antagonist, TRPML3 ag)
Cc1coc2cc3oc(=O)c(CCC(=O)N4C[C@H]5C[C@@H](C4)c4cccc(=O)n4C5)c(C)c3cc12	none (no result: zfTRPN1 agonist, TRPML3 ag)
Cc1ccc(COC(=O)c2ccc3ccccc3n2)cc1	none (no result: zfTRPN1 agonist, TRPML3 ag)
CCOC(=O)c1sc(=S)n(C)c1NC(=O)c1ccc(C(C)(C)C)cc1	TRPML3 ag 14.1 | TRPN1 ag 2 inactive | TRPML3 confirm inactive
O=C(COc1ccccc1)NCC(=O)N/N=C/c1ccc(Br)cc1	none (no result: zfTRPN1 agonist, TRPML3 ag)

Bioassay records as filed in PubChem BioAssay.
